Measurements published in ChEMBL document CHEMBL2311361, “Diminutive effect on T and B-cell proliferation of non-cytotoxic α-santonin derived 1,2,3-triazoles: a report” (Eur J Med Chem, 2013).

Experiments:
[1] = Cytotoxicity against in Balb/c mouse B cells at 10^-4 M after 48 hrs by MTT assay; type: cell-based; settings: 100 µM
Summary of the method: (§1)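 Spleens taken aseptically from Balb/c mice (18–22 g). Single-cell suspension made in incomplete RPMI, RBCs lysed with Tris-ammonium chloride, cells washed, resuspended in complete RPMI and checked for viability by trypan blue. Cells seeded at 1 × 10⁶ cells/mL. Compounds in DMSO tested at 1×10⁻⁴, 1×10⁻⁵ and 1×10⁻⁶ M, 48 h, 37 °C, 5% CO₂.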

[2] = Immunosuppressive activity in Balb/c mouse B cells assessed as inhibition of LPS-induced cell proliferation at 10^-5 M after 48 hrs by MTT assay; type: functional; summary of the method: as §1
[3] = Cytotoxicity against in Balb/c mouse B cells at 10^-6 M after 48 hrs by MTT assay; type: cell-based; settings: 1 µM; summary of the method: as §1
[4] = Immunosuppressive activity in Balb/c mouse B cells assessed as inhibition of LPS-induced cell proliferation at 10^-6 M after 48 hrs by MTT assay; type: functional; summary of the method: as §1
[5] = Cytotoxicity against in Balb/c mouse T cells at 10^-6 M after 48 hrs by MTT assay; type: cell-based; settings: t-cell, 1 µM; summary of the method: as §1
[6] = Immunostimulant activity in Balb/c mouse T cells assessed as inhibition of concanavalin A-induced cell proliferation at 10^-4 M after 48 hrs by MTT assay; type: functional; settings: for inhibition at 100 µM: Mus musculus, Balb/c, T-cell, 48 h; summary of the method: as §1
[7] = Cytotoxicity against in Balb/c mouse T cells at 10^-4 M after 48 hrs by MTT assay; type: cell-based; settings: t-cell, 100 µM; summary of the method: as §1
[8] = Cytotoxicity against in Balb/c mouse T cells at 10^-5 M after 48 hrs by MTT assay; type: cell-based; settings: t-cell, 10 µM; summary of the method: as §1
[9] = Immunosuppressive activity in Balb/c mouse T cells assessed as inhibition of concanavalin A-induced cell proliferation at 10^-5 M after 48 hrs by MTT assay; type: functional; summary of the method: as §1
[10] = Cytotoxicity against in Balb/c mouse B cells at 10^-5 M after 48 hrs by MTT assay; type: cell-based; settings: 10 µM; summary of the method: as §1
[11] = Immunostimulant activity in Balb/c mouse B cells assessed as inhibition of LPS-induced cell proliferation at 10^-4 M after 48 hrs by MTT assay; type: functional; summary of the method: as §1
[12] = Immunosuppressive activity in Balb/c mouse T cells assessed as inhibition of concanavalin A-induced cell proliferation at 10^-6 M after 48 hrs by MTT assay; type: functional; settings: for inhibition at 1 µM: Mus musculus, Balb/c, T-cell, 48 h; summary of the method: as §1
[13] = Immunostimulant activity in Balb/c mouse T cells assessed as inhibition of concanavalin A-induced cell proliferation at 10^-5 M after 48 hrs by MTT assay; type: functional; summary of the method: as §1
[14] = Immunosuppressive activity in Balb/c mouse B cells assessed as inhibition of LPS-induced cell proliferation at 10^-4 M after 48 hrs by MTT assay; type: functional; summary of the method: as §1
[15] = Immunostimulant activity in Balb/c mouse B cells assessed as inhibition of LPS-induced cell proliferation at 10^-6 M after 48 hrs by MTT assay; type: functional; summary of the method: as §1
[16] = Immunosuppressive activity in Balb/c mouse T cells assessed as inhibition of concanavalin A-induced cell proliferation at 10^-4 M after 48 hrs by MTT assay; type: functional; summary of the method: as §1
[17] = Immunostimulant activity in Balb/c mouse T cells assessed as inhibition of concanavalin A-induced cell proliferation at 10^-6 M after 48 hrs by MTT assay; type: functional; summary of the method: as §1

Row | Structure (SMILES) | Activity [1] | inhibition at 10 µM [2] | Activity [3] | inhibition at 1 µM [4] | Activity [5] | inhibition at 100 µM [6] | Activity [7] | Activity [8] | inhibition at 10 µM [9] | Activity [10] | inhibition at 100 µM [11] | inhibition at 1 µM [12] | inhibition at 10 µM [13] | inhibition at 100 µM [14] | inhibition (INH) [6] | inhibition (INH) [12] | inhibition at 1 µM [15] | inhibition at 100 µM [16] | inhibition at 1 µM [17]
1 | Cc1cc(O)c(C)c2c1CC[C@H]1[C@H](C)C(=O)O[C@@H]21 | Non-toxic | 23.9% | Non-toxic | 23.1% | Non-toxic | 80.5% | Non-toxic | Non-toxic | 24.4% | Non-toxic | 18.8% | 20.7% |  |  |  |  |  |  | 
2 | Cc1cc(OCc2cnnn2-c2cc(F)ccc2I)c(C)c2c1CC[C@H]1[C@H](C)C(=O)O[C@@H]21 | Toxic | 24.2% | Toxic | 20.8% | Toxic | 19.2% | Toxic | Non-toxic | 31.4% | Non-toxic |  | 21.4% | 10.8% | 14.2% | 19.16% | 17.5% |  |  | 
3 | Cc1cc(OCc2cnnn2-c2c(Br)ccc(I)c2F)c(C)c2c1CC[C@H]1[C@H](C)C(=O)O[C@@H]21 | Non-toxic | 50% | Non-toxic | 8.57% | Non-toxic |  | Non-toxic | Non-toxic |  | Non-toxic |  |  |  | 11.4% |  |  |  |  | 
4 | Cc1cc(OCc2cnnn2-c2cccc(Br)c2COc2cccc(Br)c2)c(C)c2c1CC[C@H]1[C@H](C)C(=O)O[C@@H]21 | Non-toxic | 16.7% | Toxic | 24.2% | Toxic | 2.5% | Non-toxic | Non-toxic |  | Non-toxic |  | 14.2% |  | 17.5% |  |  |  |  | 
5 | Cc1cc(OCc2cnnn2-c2ccc(Cl)nc2)c(C)c2c1CC[C@H]1[C@H](C)C(=O)O[C@@H]21 | Non-toxic | 8.57% | Toxic |  | Toxic | 8.57% | Non-toxic | Non-toxic |  | Non-toxic | 75.7% | 20.8% | 12.8% |  |  |  | 45.7% |  | 
6 | Cc1cc(OCc2cnnn2-c2cccc(C(N)=O)c2)c(C)c2c1CC[C@H]1[C@H](C)C(=O)O[C@@H]21 | Non-toxic | 36.8% | Non-toxic | 44.2% | Non-toxic |  | Non-toxic | Non-toxic | 29.5% | Non-toxic |  | 28.4% |  | 8.42% |  |  |  | 6.31% | 
7 | COc1ccc2cc(-n3nncc3COc3cc(C)c4c(c3C)[C@@H]3OC(=O)[C@@H](C)[C@@H]3CC4)ccc2c1 | Non-toxic | 94% | Non-toxic | 25.6% | Non-toxic |  | Non-toxic | Non-toxic | 95.1% | Non-toxic |  | 93.9% |  | 28.2% |  |  |  | 93.9% | 
8 | Cc1cc(OCc2cnnn2-c2cccc(O)c2)c(C)c2c1CC[C@H]1[C@H](C)C(=O)O[C@@H]21 | Non-toxic | 7.5% | Toxic | 19.2% | Toxic |  | Non-toxic | Non-toxic |  | Non-toxic |  | 5.83% | 22.5% | 9.16% |  |  |  | 10% | 
9 | CC(=O)Nc1ccc(-n2nncc2COc2cc(C)c3c(c2C)[C@@H]2OC(=O)[C@@H](C)[C@@H]2CC3)cc1 | Toxic | 15% | Toxic | 25% | Toxic | 27.5% | Toxic | Non-toxic |  | Non-toxic | 16.7% | 20% | 13.3% |  |  |  |  |  | 
10 | Cc1cc(OCc2cnnn2-c2ccc(C=O)cc2)c(C)c2c1CC[C@H]1[C@H](C)C(=O)O[C@@H]21 | Non-toxic | 22.5% | Non-toxic | 24.2% | Non-toxic |  | Non-toxic | Non-toxic | 6.66% | Non-toxic |  | 5.83% |  | 35% |  |  |  | 20.8% | 
11 | Cc1cc(OCc2cnnn2-c2cccc(I)c2)c(C)c2c1CC[C@H]1[C@H](C)C(=O)O[C@@H]21 | Non-toxic | 20% | Non-toxic | 15.8% | Non-toxic |  | Non-toxic | Non-toxic | 20% | Non-toxic |  | 15.8% |  | 15.8% |  |  |  | 3.15% | 
12 | COc1cc(-n2nncc2COc2cc(C)c3c(c2C)[C@@H]2OC(=O)[C@@H](C)[C@@H]2CC3)cc(OC)c1OC | Non-toxic | 26.3% | Non-toxic | 16.8% | Non-toxic |  | Non-toxic | Non-toxic | 14.7% | Non-toxic |  | 20% |  | 14.7% |  |  |  | 16.8% | 
13 | Cc1cc(OCc2cnnn2-c2ccccc2C(F)(F)F)c(C)c2c1CC[C@H]1[C@H](C)C(=O)O[C@@H]21 | Non-toxic | 31.4% | Non-toxic |  | Non-toxic |  | Non-toxic | Non-toxic | 30% | Non-toxic |  | 7.14% |  | 11.4% |  |  | 62.9% | 22.9% | 
14 | C#CCOc1cc(C)c2c(c1C)[C@@H]1OC(=O)[C@@H](C)[C@@H]1CC2 | Non-toxic | 22.2% | Toxic | 29.9% | Toxic |  | Non-toxic | Non-toxic | 1.21% | Non-toxic |  |  |  | 36.8% |  |  |  | 12.2% | 24.4%
15 | Cc1ccc(I)cc1-n1nncc1COc1cc(C)c2c(c1C)[C@@H]1OC(=O)[C@@H](C)[C@@H]1CC2 | Non-toxic | 14.7% | Non-toxic | 34.7% | Non-toxic |  | Non-toxic | Non-toxic | 20% | Non-toxic |  | 15.8% |  | 16.8% |  |  |  | 15.8% | 
16 | Cc1cc(OCc2cnnn2-c2ccc3c(c2)OCO3)c(C)c2c1CC[C@H]1[C@H](C)C(=O)O[C@@H]21 | Non-toxic | 50.5% | Non-toxic | 14.7% | Non-toxic |  | Non-toxic | Non-toxic | 45.3% | Non-toxic |  | 29.5% |  | 32.6% |  |  |  | 29.5% | 
17 | CC1=C2[C@H]3OC(=O)[C@@H](C)[C@@H]3CC[C@@]2(C)C=CC1=O [SANTONIN] | Non-toxic | 25.6% | Non-toxic | 23.1% | Non-toxic |  | Non-toxic | Non-toxic |  | Non-toxic |  | -40.2% | 3.65% | -36.8% |  |  |  | -6.09% | 
